From ChEMBL document CHEMBL2163274, “Heterocyclic methylsulfone hydroxamic acid LpxC inhibitors as Gram-negative antibacterial agents” (Bioorg Med Chem Lett, 2012)
Values after ≈ are worked out from the molar mass of the structure shown.

Legend:
Pseudomonas aeruginosa [1] = test: Antibacterial activity against quinolone-resistant Pseudomonas aeruginosa PA3060; type: functional
In short: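 MIC (µg/ml) against quinolone-resistant P. aeruginosa PA-3060, run alongside efflux-competent strains PAO1 and PA-7 and the multi-efflux-pump knockout PA-3919. Some analogs were tested as racemates.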

Pseudomonas aeruginosa [2] = test: Antibacterial activity against Pseudomonas aeruginosa PA7; type: functional
In short: (§1)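 MIC in µg/ml against P. aeruginosa strains with fully functioning efflux pumps. PAO1 is wild type and efflux pump competent.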

[3] = Lipophilicity, log D of the compound at pH 7.4; type: physicochemical; conditions: buffer
Pseudomonas aeruginosa [4] = test: Antibacterial activity against multi efflux pump knock out Pseudomonas aeruginosa PA3919; type: functional
In short: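 MIC in µg/ml against P. aeruginosa PA-3919, which lacks multiple efflux pumps. The strain is used to tell whether a compound is a substrate of these pumps.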

Pseudomonas aeruginosa [5] = test: Antibacterial activity against Pseudomonas aeruginosa PAO1; type: functional; in short: as §1
[6] = biological target: T1, UDP-3-O-acyl-N-acetylglucosamine deacetylase (Pseudomonas aeruginosa, UniProt B5ATN6); test: Inhibition of Pseudomonas aeruginosa LpxC
T1 sequence (B5ATN6 whole entry): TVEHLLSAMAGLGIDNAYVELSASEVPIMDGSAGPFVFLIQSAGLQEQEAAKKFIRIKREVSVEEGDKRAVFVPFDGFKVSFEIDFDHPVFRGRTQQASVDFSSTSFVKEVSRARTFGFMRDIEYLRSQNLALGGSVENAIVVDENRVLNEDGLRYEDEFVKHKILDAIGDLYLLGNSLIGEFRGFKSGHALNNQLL

Escherichia coli = test: Antibacterial activity against Escherichia coli; type: functional
Klebsiella pneumoniae = test: Antibacterial activity against Klebsiella pneumoniae; type: functional
Acinetobacter baumannii = test: Antibacterial activity against Acinetobacter baumannii; type: functional
Pseudomonas aeruginosa [7] = test: Antibacterial activity against Pseudomonas aeruginosa; type: functional
[8] = Fraction unbound in human plasma; type: ADME, cell-free

| Compound | MIC (Pseudomonas aeruginosa [1]) [mg/L] | MIC (Pseudomonas aeruginosa [2]) [mg/L] | logD [3] | MIC (Pseudomonas aeruginosa [4]) [mg/L] | MIC (Pseudomonas aeruginosa [5]) [mg/L] | IC50 [6] [nM] | MIC90 (Escherichia coli) [mg/L] | MIC90 (Klebsiella pneumoniae) [mg/L] | MIC90 (Acinetobacter baumannii) [mg/L] | MIC90 (Pseudomonas aeruginosa [7]) [mg/L] | fraction unbound [8] |
| --- | --- | --- | --- | --- | --- | --- | --- | --- | --- | --- | --- |
| C[C@@](CCc1ccc(-c2ccccc2)cc1)(C(=O)NO)S(C)(=O)=O | 1 (≈ 2.88 µM) | 1 (≈ 2.88 µM) | 2.24 |  |  |  |  |  |  |  |  |
| C[C@@](CCn1ccc(-c2ccccc2)cc1=O)(C(=O)NO)S(C)(=O)=O | 2 (≈ 5.49 µM) | 1 (≈ 2.74 µM) | 0.8 | 0.06 (≈ 0.165 µM) |  |  |  |  |  |  |  |
| C[C@@](CCn1cc(-c2cccc(Cl)c2Cl)nn1)(C(=O)NO)S(C)(=O)=O | 4 (≈ 9.82 µM) | 4 (≈ 9.82 µM) |  | < 0.06 | 2 (≈ 4.91 µM) | 1.95 |  |  |  |  |  |
| COc1ccc(-c2cn(CC[C@](C)(C(=O)NO)S(C)(=O)=O)nn2)c(Cl)c1 | 8 (≈ 19.9 µM) | 8 (≈ 19.9 µM) |  | 0.125 (≈ 0.31 µM) | 8 (≈ 19.9 µM) | 4.71 |  |  |  |  |  |
| C[C@@](CCn1cc(-c2cccc(F)c2F)nn1)(C(=O)NO)S(C)(=O)=O | 8 (≈ 21.4 µM) | 4 (≈ 10.7 µM) |  | 0.125 (≈ 0.334 µM) | 4 (≈ 10.7 µM) | 8.08 |  |  |  |  |  |
| COc1ccc(-c2cc(CC[C@](C)(C(=O)NO)S(C)(=O)=O)no2)c(F)c1 | 1 (≈ 2.59 µM) | 0.5 (≈ 1.29 µM) |  | 0.125 (≈ 0.323 µM) | 0.5 (≈ 1.29 µM) | 2.32 |  |  |  |  |  |
| COc1ccc(-c2cc(CC[C@](C)(C(=O)NO)S(C)(=O)=O)on2)c(F)c1 | 2 (≈ 5.18 µM) | 2 (≈ 5.18 µM) | 1.23 | < 0.06 | 1 (≈ 2.59 µM) | 4.4 | 4 (≈ 10.4 µM) | 8 (≈ 20.7 µM) | 32 (≈ 82.8 µM) | 4 (≈ 10.4 µM) | 0.072 |
| COc1cccc(-c2cc(CC[C@](C)(C(=O)NO)S(C)(=O)=O)on2)c1F | 8 (≈ 20.7 µM) | 4 (≈ 10.4 µM) |  | < 0.06 | 2 (≈ 5.18 µM) | 5.32 |  |  |  |  |  |
| C[C@@](CCc1cc(-c2ccccc2)on1)(C(=O)NO)S(C)(=O)=O | 1 (≈ 2.96 µM) | 0.5 (≈ 1.48 µM) | 1.31 | < 0.06 | 0.5 (≈ 1.48 µM) | 0.511 | 4 (≈ 11.8 µM) | 32 (≈ 94.6 µM) | > 32 | 2 (≈ 5.91 µM) | 0.016 |
| C[C@@](CCn1cc(-c2ccccc2)nn1)(C(=O)NO)S(C)(=O)=O | 4 (≈ 11.8 µM) | 2 (≈ 5.91 µM) |  | 0.03 (≈ 0.0887 µM) | 1 (≈ 2.96 µM) | 0.85 |  |  |  |  |  |
| C[C@@](CCn1cc(-c2ccccc2)cn1)(C(=O)NO)S(C)(=O)=O | 2 (≈ 5.93 µM) | 1 (≈ 2.96 µM) | 1.04 | 0.015 (≈ 0.0445 µM) | 0.5 (≈ 1.48 µM) | 1.61 | 32 (≈ 94.8 µM) | > 64 | > 256 | 4 (≈ 11.9 µM) | 0.048 |
| C[C@@](CCc1cc(-c2ccccc2)no1)(C(=O)NO)S(C)(=O)=O | 2 (≈ 5.91 µM) | 1 (≈ 2.96 µM) | 0.99 | < 0.06 | 0.5 (≈ 1.48 µM) | 3.02 | 1 (≈ 2.96 µM) | 4 (≈ 11.8 µM) | > 32 | 2 (≈ 5.91 µM) | 0.013 |
| C[C@@](CCn1cc(-c2ccc(Cl)cc2F)nn1)(C(=O)NO)S(C)(=O)=O | 1 (≈ 2.56 µM) | 1 (≈ 2.56 µM) | 1.34 | 0.008 (≈ 0.0205 µM) | 0.5 (≈ 1.28 µM) | 0.657 | 1 (≈ 2.56 µM) | 2 (≈ 5.12 µM) | > 32 | 1 (≈ 2.56 µM) |  |
| C[C@@](CCn1cc(-c2ccc(Cl)c(F)c2)nn1)(C(=O)NO)S(C)(=O)=O | 2 (≈ 5.12 µM) | 2 (≈ 5.12 µM) |  | 0.06 (≈ 0.154 µM) | 2 (≈ 5.12 µM) | 0.912 |  |  |  |  |  |
| COc1ccc(-c2cn(CC[C@](C)(C(=O)NO)S(C)(=O)=O)nn2)c(F)c1 | 4 (≈ 10.4 µM) | 2 (≈ 5.18 µM) | 1.36 | 0.06 (≈ 0.155 µM) | 2 (≈ 5.18 µM) | 1.2 | 16 (≈ 41.4 µM) | > 32 | > 32 | 4 (≈ 10.4 µM) | 0.085 |
| Cc1ccc(-c2cn(CC[C@](C)(C(=O)NO)S(C)(=O)=O)nn2)cc1 | 8 (≈ 22.7 µM) | 4 (≈ 11.4 µM) |  | 0.125 (≈ 0.355 µM) | 2 (≈ 5.68 µM) | 1.39 |  |  |  |  |  |
| C[C@@](CCn1cc(-c2ccc(Cl)c(Cl)c2)nn1)(C(=O)NO)S(C)(=O)=O | 2 (≈ 4.91 µM) | 2 (≈ 4.91 µM) |  | < 0.06 | 1 (≈ 2.46 µM) | 1.67 |  |  |  |  |  |
| C[C@@](CCn1cc(-c2ccc(F)c(F)c2)nn1)(C(=O)NO)S(C)(=O)=O | 4 (≈ 10.7 µM) | 4 (≈ 10.7 µM) |  | 0.06 (≈ 0.16 µM) | 4 (≈ 10.7 µM) | 1.87 |  |  |  |  |  |
| CC(CCc1cc(-c2cccc(Cl)c2Cl)on1)(C(=O)NO)S(C)(=O)=O (racemic) | 2 (≈ 4.91 µM) |  |  | 0.06 (≈ 0.147 µM) |  | 2.66 |  |  |  |  |  |
| CC(CCc1cc(-c2cccc(F)c2)on1)(C(=O)NO)S(C)(=O)=O (racemic) | 4 (≈ 11.2 µM) |  |  | < 0.06 |  | 6.75 |  |  |  |  |  |
| CC(CCc1cc(-c2ccccc2F)on1)(C(=O)NO)S(C)(=O)=O (racemic) | 2 (≈ 5.61 µM) | 2 (≈ 5.61 µM) |  | 0.06 (≈ 0.168 µM) | 1 (≈ 2.81 µM) | 8.31 |  |  |  |  |  |
| Cc1ccc(-c2cc(CCC(C)(C(=O)NO)S(C)(=O)=O)on2)cc1 (racemic) | 2 (≈ 5.68 µM) | 2 (≈ 5.68 µM) |  | < 0.06 | 1 (≈ 2.84 µM) | 2.93 |  |  |  |  |  |
| CC(CCc1cc(-c2cccc(F)c2F)no1)(C(=O)NO)S(C)(=O)=O (racemic) | 4 (≈ 10.7 µM) | 2 (≈ 5.34 µM) |  | < 0.06 | 2 (≈ 5.34 µM) | 6.81 |  |  |  |  |  |
| CC(CCc1cn(-c2ccccc2)nn1)(C(=O)NO)S(C)(=O)=O (racemic) | 32 (≈ 94.6 µM) | 16 (≈ 47.3 µM) |  | 0.5 (≈ 1.48 µM) | 8 (≈ 23.6 µM) | 3 |  |  |  |  |  |
| CC(CCc1cnn(-c2ccccc2)c1)(C(=O)NO)S(C)(=O)=O (racemic) | 64 (≈ 190 µM) | 32 (≈ 94.8 µM) |  | 0.5 (≈ 1.48 µM) | 8 (≈ 23.7 µM) | 13.5 |  |  |  |  |  |
| CC(CCc1nnc(-c2ccccc2)[nH]1)(C(=O)NO)S(C)(=O)=O (racemic) | > 64 | > 64 |  | 64 (≈ 189 µM) | > 64 | > 100 |  |  |  |  |  |
| CC(CCc1nc(-c2ccccc2)no1)(C(=O)NO)S(C)(=O)=O (racemic) | > 64 | 32 (≈ 94.3 µM) |  | 0.5 (≈ 1.47 µM) | 16 (≈ 47.1 µM) | > 100 |  |  |  |  |  |
| CC(CCc1cc(-c2ccccc2)n[nH]1)(C(=O)NO)S(C)(=O)=O (racemic) | > 64 | > 64 |  | 4 (≈ 11.9 µM) | > 64 | > 100 |  |  |  |  |  |
| CC(CCn1ncc(-c2ccccc2)n1)(C(=O)NO)S(C)(=O)=O (racemic) | 64 (≈ 189 µM) | 32 (≈ 94.6 µM) |  | 0.5 (≈ 1.48 µM) | 32 (≈ 94.6 µM) | > 100 |  |  |  |  |  |
